Experimental findings from ChEMBL document CHEMBL2057139, “Synthesis, antimalarial activity and cytotoxicity of 10-aminoethylether derivatives of artemisinin” (Bioorg Med Chem, 2012) are described below.

In data set [1] the test system is Plasmodium falciparum. Description: Antimalarial activity against asexual erythrocyte stage of chloroquine-sensitive Plasmodium falciparum D10 by parasite lactate dehydrogenase assay. Format: functional, organism-based. In a few lines: (§1)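 Asexual erythrocyte-stage P. falciparum kept in continuous culture (modified Trager–Jensen). Growth was read by parasite lactate dehydrogenase assay. Stocks were 20 mg/ml in 100% DMSO, sonicated, and tested as suspension if not dissolved. Full dose–response started at 100 ng/ml, with 2-fold serial dilution in complete medium to 10 concentrations (lowest 0.2 ng/ml). Each strain was tested in triplicate on one occasion. IC50 is 50% parasite growth inhibition.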

The subject of data set [2] is Plasmodium falciparum. Put plainly: Antimalarial activity against asexual erythrocyte stage of chloroquine-resistant Plasmodium falciparum Dd2 by parasite lactate dehydrogenase assay. Format: functional, organism-based. In a few lines:
as §1

The test system of another data set is CHO. Put plainly: Cytotoxicity against CHO cells by MTT assay. Format: cell-based, Cricetulus griseus. Particulars: for Activity: chinese hamster, cho; for IC50: Cricetulus griseus, CHO.
Data set [3] concerns Plasmodium falciparum. Description: Resistance index ratio of IC50 for asexual erythrocyte stage of chloroquine-resistant Plasmodium falciparum Dd2 to IC50 for asexual erythrocyte stage of chloroquine-sensitive Plasmodium falciparum D10. Format: functional.

Turning to `C[C@H]1[C@@H](OCCN2CCNCC2)O[C@@H]2O[C@@]3(C)CC[C@H]4[C@H](C)CC[C@@H]1[C@@]24OO3.O=C(O)C(=O)O`, the IC50 in the data set with Plasmodium falciparum [1] is 1.8 nM; with Plasmodium falciparum [2], 50.9 nM. Besides, the Activity result in the data set on CHO was “Non-toxic”. Moreover, in the data set with Plasmodium falciparum [3], the “Ratio IC50” value stood at 28.318.

Regarding `C[C@H]1[C@@H](OCCN2CCOCC2)O[C@@H]2O[C@@]3(C)CC[C@H]4[C@H](C)CC[C@@H]1[C@@]24OO3.O=C(O)C(=O)O`, the IC50 in the data set on Plasmodium falciparum [1] was 4.64 nM; in the data set with Plasmodium falciparum [2], 16.2 nM. In addition, the Activity entry in the data set with CHO is on record as “Non-toxic”. In the data set with Plasmodium falciparum [3], the “Ratio IC50” value is listed as 3.483.

As to `CC(C)N(CCNCCO[C@H]1O[C@@H]2O[C@@]3(C)CC[C@H]4[C@H](C)CC[C@@H]([C@H]1C)[C@@]24OO3)C(C)C.O=C(O)C(=O)O`, the IC50 in the data set with Plasmodium falciparum [1] turned out to be 1.83 nM; in the data set on Plasmodium falciparum [2] it was 48.1 nM. Further, the Activity result in the data set with CHO is recorded as “Non-toxic”. In addition, in the data set with Plasmodium falciparum [3], the “Ratio IC50” value was found to be 26.24.

With `C[C@H]1[C@@H](OCCNCCNc2ccccc2)O[C@@H]2O[C@@]3(C)CC[C@H]4[C@H](C)CC[C@@H]1[C@@]24OO3.O=C(O)C(=O)O`, the results for the IC50 with Plasmodium falciparum [1], with Plasmodium falciparum [2] and with CHO were 2.61 nM, 55.1 nM and 47500 nM, respectively. For the same compound, the “Ratio IC50” value with Plasmodium falciparum [3] was determined as 21.086.

Turning to `C[C@H]1[C@@H](OCCN(C)Cc2ccccc2)O[C@@H]2O[C@@]3(C)CC[C@H]4[C@H](C)CC[C@@H]1[C@@]24OO3.O=C(O)C(=O)O`, the IC50 with Plasmodium falciparum [1] amounted to 1.44 nM; in the data set with Plasmodium falciparum [2], 20.1 nM; in the data set on CHO, 141000 nM. Besides, the “Ratio IC50” value in the data set on Plasmodium falciparum [3] came to 13.888.

For `CC[C@H]1CN2CCc3cc(OC)c(OC)cc3[C@@H]2C[C@@H]1C[C@H]1NCCc2cc(OC)c(OC)cc21` [EMETINE], the IC50 in the data set with CHO is 19.8 nM.

Regarding `C[C@H]1[C@@H](OCCNCCN2CCOCC2)O[C@@H]2O[C@@]3(C)CC[C@H]4[C@H](C)CC[C@@H]1[C@@]24OO3.O=C(O)C(=O)O`, the figures for the IC50 in the data set on Plasmodium falciparum [1] and with Plasmodium falciparum [2] were 6.88 nM and 61.6 nM, respectively. For the same compound, the Activity entry in the data set on CHO was “Non-toxic”. Further, the “Ratio IC50” value in the data set on Plasmodium falciparum [3] came to 8.945.

With `C[C@H]1[C@@H](O)O[C@@H]2O[C@@]3(C)CC[C@H]4[C@H](C)CC[C@@H]1[C@@]24OO3` [ARTENIMOL], the IC50 turned out to be 0.785 nM in the data set with Plasmodium falciparum [1] and 3.48 nM with Plasmodium falciparum [2]. Besides, the “Ratio IC50” value in the data set with Plasmodium falciparum [3] was determined as 4.433.

As to `C[C@H]1[C@@H](OCCNCCCn2ccnc2)O[C@@H]2O[C@@]3(C)CC[C@H]4[C@H](C)CC[C@@H]1[C@@]24OO3.O=C(O)C(=O)O`, the IC50 in the data set on Plasmodium falciparum [1] came to 6.04 nM; in the data set with Plasmodium falciparum [2], 189 nM. Besides, the Activity entry in the data set on CHO is “Non-toxic”. In the data set with Plasmodium falciparum [3], the “Ratio IC50” value was determined as 31.343.

In the case of `C[C@H]1[C@H](OC(=O)CCC(=O)[O-])O[C@@H]2O[C@@]3(C)CC[C@H]4[C@H](C)CC[C@@H]1[C@@]24OO3.[Na+]` [SODIUM ARESUNATE], the results for the IC50 with Plasmodium falciparum [1] and with Plasmodium falciparum [2] were 0.933 nM and 25.9 nM, respectively. For the same compound, the “Ratio IC50” value in the data set on Plasmodium falciparum [3] came out at 27.719.

Regarding `C[C@H]1[C@@H](OCCNCCN2CCCCC2)O[C@@H]2O[C@@]3(C)CC[C@H]4[C@H](C)CC[C@@H]1[C@@]24OO3.O=C(O)C(=O)O`, the IC50 in the data set on Plasmodium falciparum [1] was determined as 6.72 nM; in the data set on Plasmodium falciparum [2] it was 66.7 nM. The Activity result in the data set with CHO is “Non-toxic”. For the same compound, the “Ratio IC50” value in the data set with Plasmodium falciparum [3] stood at 9.932.

Take `C[C@H]1[C@@H](OCCNCc2ccco2)O[C@@H]2O[C@@]3(C)CC[C@H]4[C@H](C)CC[C@@H]1[C@@]24OO3.O=C(O)C(=O)O`: the figures for the IC50 with Plasmodium falciparum [1], in the data set with Plasmodium falciparum [2] and with CHO were 2.41 nM, 21.4 nM and 79700 nM, respectively. Further, the “Ratio IC50” value with Plasmodium falciparum [3] was 8.858.

For the compound `C[C@H]1[C@@H](OCCN2CCCCC2)O[C@@H]2O[C@@]3(C)CC[C@H]4[C@H](C)CC[C@@H]1[C@@]24OO3.O=C(O)C(=O)O`, the values for the IC50 in the data set on Plasmodium falciparum [1] and in the data set on Plasmodium falciparum [2] were 3.31 nM and 32.1 nM, respectively. Moreover, the Activity entry in the data set on CHO was “Non-toxic”. In the data set on Plasmodium falciparum [3], the “Ratio IC50” value was 9.695.

Take `CC(C)CNCCO[C@H]1O[C@@H]2O[C@@]3(C)CC[C@H]4[C@H](C)CC[C@@H]([C@H]1C)[C@@]24OO3.O=C(O)C(=O)O`: the IC50 in the data set with Plasmodium falciparum [1] stood at 4.01 nM; with Plasmodium falciparum [2], 54.9 nM; in the data set with CHO, 72900 nM. Moreover, the “Ratio IC50” value with Plasmodium falciparum [3] is 13.68.
